Publication PMC3217170 (Biochimica et biophysica acta, 2011)

What was measured:
CCKA receptor = CCKA receptor mediation of PKCθ T538 phosphorylation in pancreatic acini; type: cell-based, rat
PKCθ / RafB = assay: Co-IP association of PKCθ with RafB; type: cell-based, rat
Method in brief: (§1)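 Rat pancreatic acini are dispersed by collagenase and preincubated 2 hrs at 37 °C in HEPES (pH 7.45) incubation solution, then left unstimulated or given CCK (10 nM) or TPA (1 μM). Cells are lysed in CelLytic buffer with vanadate, PMSF and protease inhibitors. Lysate (750 μg/ml) is immunoprecipitated overnight at 4 °C with 4 μg anti-PKCθ plus protein G-agarose, PBS-washed, then analysed by SDS-PAGE/Western blot; ≥3 experiments.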

PKCθ / RafA = assay: Co-IP association of PKCθ with RafA; type: cell-based, rat; settings: 2.5 min, 3 independent experiments; for association of PKCθ with RafA: CCK 10 nM or TPA 1 μM
PKCθ / p85 PI3K = assay: Co-IP association of PKCθ with p85 PI3K; type: cell-based, rat
Method in brief: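 Rat acini stimulated with CCK 10 nM or TPA 1 μM, then lysed in CelLytic buffer with vanadate, PMSF and protease inhibitors. Lysate (750 μg/ml) incubated overnight at 4 °C with 4 μg antibody and protein G-agarose. Immunoprecipitates washed with PBS, then analysed by SDS-PAGE and Western blotting.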

PKCθ / RafC = assay: Co-IP association of PKCθ with RafC; type: cell-based, rat; settings: 2.5 min, 3 independent experiments; for association of PKCθ with RafC: CCK 10 nM or TPA 1 μM
PKCθ / 14-3-3γ = assay: Co-IP association of PKCθ with 14-3-3γ; type: cell-based, rat; settings: CCK 10 nM or TPA 1 μM, data not shown
pT538 PKCθ = assay: PKCθ immunofluorescence-cytochemistry; type: cell-based, rat; settings: TPA 1 μM or CCK 10 nM, 10 minutes; 4 independent experiments
Method in brief: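 Acini left untreated or given TPA 1 μM or CCK 10 nM for 10 min, then washed, fixed, permeabilized and cytocentrifuged onto poly-L-lysine slides. Labelled overnight at 4 °C with rabbit anti-pT538 PKCθ and mouse anti-E-cadherin (1:500), detected with Alexa 488/555 secondaries, nuclei stained with DAPI. Isotype-matched primary as negative control; 4 experiments.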

PKCθ / Cbl = assay: Co-IP association of PKCθ with Cbl; type: cell-based, rat; settings: CCK 10 nM or TPA 1 μM, data not shown
PKD (pS744/748) = assay: PKD phosphorylation stimulated by CCK or TPA; type: cell-based, rat; settings: no inhibitor, p<0.05
Method in brief: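 Collagenase-dispersed rat acini preincubated 3 h ± 20 μM PKCθ pseudosubstrate, then CCK (10 nM, 2.5 min) or TPA (1 μM, 5 min), and lysed. Equal protein Western-blotted for pY311 PKCδ, pS744/748 PKD, pS338 RafC or pY416 Src, with total PKCθ and α/β tubulin as loading controls. Bands quantified by densitometry in the linear range. ≥3 experiments; mean±SEM; paired t-test.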

PKCθ / Lyn = assay: Co-IP association of PKCθ with Lyn; type: cell-based, rat; settings: 2.5 min, 3 independent experiments; for association of PKCθ with Lyn: CCK 10 nM or TPA 1 μM
[1] = test system: PKCθ (pT538) in pancreatic acini; assay: PKCθ T538 phosphorylation in rat pancreatic acini; type: cell-based; settings: for tmax of pT538 PKCθ phosphorylation / pT538 PKCθ phosphorylation, maximum at about 1 min / pT538 PKCθ phosphorylation at 30 min: time course; for tmax of pT538 PKCθ phosphorylation / pT538 PKCθ phosphorylation, maximum at about 1 min / pT538 PKCθ phosphorylation at 30 min / stimulation of PKCθ phosphorylation (pT538), secretagogues: 5 independent experiments; for stimulation of PKCθ phosphorylation (pT538), secretagogues: isolated rat pancreatic acini, 5 minutes, Western blot
PKCθ / tubulin = assay: Co-IP association of PKCθ with tubulin; type: cell-based, rat
Method in brief: as §1

PKCθ / Akt = assay: Co-IP association of PKCθ with Akt; type: cell-based, rat; settings: CCK 10 nM or TPA 1 μM, 2.5 min, 3 independent experiments
PKCθ [2] = assay: PKCθ translocation to membranes; type: cell-based, rat; settings: p<0.05, mean±S.E., 5 independent experiments
Method in brief: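 Acini stimulated with CCK for 1 min or TPA for 5 min, then homogenized in Tris pH 7.5 buffer with EGTA/EDTA, vanadate, PMSF and protease inhibitors. The cleared supernatant was spun at 60,000×g for 30 min at 4 °C. The membrane pellet was washed, solubilized in Triton/deoxycholate buffer, sonicated and spun at 10,000×g. Western blot used anti-PKCθ; calpain and E-cadherin served as fraction markers. Results given as % control; 5 experiments.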

PKCθ / MALT-1 = assay: Co-IP association of PKCθ with MALT-1; type: cell-based, rat; settings: CCK 10 nM or TPA 1 μM, data not shown
[3] = test system: pancreatic acini (amylase secretion); assay: Amylase release from pancreatic acini; type: cell-based, rat; settings: 15 minutes, basal 1.7±0.2, mean±S.E., 6 experiments
Method in brief: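 Rat pancreatic acini from collagenase digestion; 2 h preincubation ± 20 μM PKCθ pseudosubstrate in HEPES-buffered (pH 7.45) standard incubation solution, then 15 min with secretagogue. Medium amylase measured with Phadebas reagent and expressed as % of total cellular amylase released during incubation. Means±S.E.; paired Student's t-test.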

PI-3 kinase = settings: pancreatic acinar cells; ref [67]; cited from earlier work
phospholipase D = settings: pancreatic acinar cells; ref [67]; cited from earlier work
PYK2/CAKβ = settings: pancreatic acinar cells; ref [17]; cited from earlier work
PKCmu (PKD1) = settings: pancreatic acinar cells; no reference printed at this sentence; cited from earlier work
PKCδ [4] = settings: pancreatic acinar cells, cited from earlier work
Lyn = settings: pancreatic acinar cells; ref [64]; cited from earlier work
CrKII = settings: pancreatic acinar cells; ref [66]; cited from earlier work
PKCθ (T538) = settings: ref [61]; cited from earlier work
PKCθ [5] = settings: ref [62]; cited from earlier work
CCKB receptors = assay: CCKB receptor mediation of PKCθ T538 phosphorylation in pancreatic acini; type: cell-based, rat; settings: 1 min, isolated acini, Western blot
PKCθ [6] = settings: ref [56]; cited from earlier work
PKCδ [7] = settings: ref [60]; cited from earlier work

O=C(O)Cn1c(C(=O)Nc2nc(-c3ccccc3Cl)cs2)cc2ccccc21 [SR27897, 1-[[2-(4-(2-chlorophenyl)-thiazol-2-yl)aminocarbonyl]indolyl]acetic acid]
inhibition of CCK-stimulated PKCθ phosphorylation, CCKA receptor antagonists (CCKA receptor; preincubated 5 min, then CCK 10 nM for 1 min): completely inhibited

CCCCCCCCCCCCCC(=O)O[C@@H]1[C@@H](C)[C@@]2(O)[C@@H](C=C(CO)C[C@]3(O)C(=O)C(C)=C[C@@H]23)[C@H]2C(C)(C)[C@]12OC(C)=O [TPA, 12-O-tetradecanoylphobol-13-acetate]
association of PKCθ with RafB (PKCθ / RafB): but not an association with p85 PI3K, PKD1, RafB | association of PKCθ with RafA (PKCθ / RafA): increase in the association | association of PKCθ with p85 PI3K (PKCθ / p85 PI3K): but not an association with p85 PI3K | association of PKCθ with RafC (PKCθ / RafC): increase in the association | association of PKCθ with 14-3-3γ (PKCθ / 14-3-3γ): but not with MALT-1, Bcl-10, 14-3-3γ or Cbl | phosphoT538 PKCθ in the membrane (immunofluorescence) (pT538 PKCθ): increased in the membrane in both cases (Panel B and C, Fig. 6, respectively), with the increase caused by TPA more prominent | association of PKCθ with Cbl (PKCθ / Cbl): but not with MALT-1, Bcl-10, 14-3-3γ or Cbl | phosphorylation of PKD stimulated by TPA (PKD (pS744/748); TPA 1 μM, 5 min): 19.1±3.0 folds over control | association of PKCθ with Lyn (PKCθ / Lyn): increase in the association | tmax of pT538 PKCθ phosphorylation [1]: 1.60±0.06 min | pT538 PKCθ phosphorylation, maximum at about 1 min ([1]; mean±S.E.): 188±13 % of control | pT538 PKCθ phosphorylation at 30 min ([1]; mean±S.E.): 171±23 % of control | association of PKCθ with tubulin (PKCθ / tubulin): but not an association with p85 PI3K, PKD1, RafB, Bcl-10, Cbl, MALT-1, tubulin | association of PKCθ with Akt (PKCθ / Akt): increase in the association | membrane associated PKCθ (PKCθ [2]; TPA, 5 min incubation): 189±59 % of control | association of PKCθ with MALT-1 (PKCθ / MALT-1): but not with MALT-1, Bcl-10, 14-3-3γ or Cbl

C[N+](C)(C)CCOC(N)=O [carbachol]
stimulation of PKCθ phosphorylation (pT538), secretagogues [1]: stimulated a significant increase | Amylase secretion (% total), −PKCθ inhibitor ([3]; Carbachol 1 μM): 6.8±0.7 % total | Amylase secretion (% total), −PKCθ inhibitor ([3]; Carbachol 1 mM): 6.2±0.7 % total

COOH-terminal octapeptide of cholecystokinin [CCK]
CCKA receptor state mediating PI-3 kinase activation (PI-3 kinase): mediated entirely by the activation of the high affinity receptor state | association of PKCθ with RafB (PKCθ / RafB): but not an association with p85 PI3K, PKD1, RafB | association of PKCθ with RafA (PKCθ / RafA): increase in the association | direct association of PKCθ with RafA at low CCK concentration or with CCK-JMV (PKCθ / RafA; CCK 0.1–1–10 nM or CCK-JMV): observed also at low CCK concentration | association of PKCθ with p85 PI3K (PKCθ / p85 PI3K): but not an association with p85 PI3K | CCKA receptor state mediating phospholipase D activation (phospholipase D): mediated entirely by the activation of the high affinity receptor state | association of PKCθ with RafC (PKCθ / RafC): increase in the association | direct association of PKCθ with RafC at low CCK concentration or with CCK-JMV (PKCθ / RafC; CCK 0.1–1–10 nM or CCK-JMV): observed also at low CCK concentration | CCK stimulation of PKCθ activation mediated by the high affinity state CCKA receptor (CCKA receptor; from CCK-JMV versus CCK maximal effect): 30% | share of maximal PYK2/CAKβ activation due to high affinity CCKA receptor state (PYK2/CAKβ): 20% | association of PKCθ with 14-3-3γ (PKCθ / 14-3-3γ): but not with MALT-1, Bcl-10, 14-3-3γ or Cbl | phosphoT538 PKCθ in the membrane (immunofluorescence) (pT538 PKCθ): increased in the membrane | CCK concentration for maximal PKCmu (PKD1) activation (PKCmu (PKD1)): 10 nM | association of PKCθ with Cbl (PKCθ / Cbl): but not with MALT-1, Bcl-10, 14-3-3γ or Cbl | phosphorylation of PKD stimulated by CCK (PKD (pS744/748); CCK 10 nM, 2.5 min): 19.4±3.69 folds over control | CCK concentration required to fully activate PKCδ (PKCδ [4]; no reference printed at this sentence): 100 nM | CCKA receptor state mediating PKCδ activation (PKCδ [4]; ref [14]): mediated only through activation of the low affinity CCKA receptor state | association of PKCθ with Lyn (PKCθ / Lyn): increase in the association | direct association of PKCθ with Lyn at low CCK concentration or with CCK-JMV (PKCθ / Lyn; CCK 0.1–1–10 nM or CCK-JMV): observed also at low CCK concentration | maximal stimulation of T538 phosphorylation of PKCθ ([1]; 10 nM, 1 minute, 4–5 independent experiments, mean±S.E.): 239±25 % of control | concentration of maximal effect, T538 PKCθ phosphorylation ([1]; dose-response, 1 minute): 10 nM | stimulation of PKCθ phosphorylation (pT538), secretagogues [1]: stimulated a significant increase | lowest concentration with detectable T538 PKCθ phosphorylation ([1]; pancreatic acinar cells): 0.1 nM | EC50 ([1]; read-out: half-maximal effect (EC50), T538 PKCθ phosphorylation, dose-response, 1 minute, 4–5 independent experiments, GraphPad 5.0): 0.174 ± 0.008 nM | tmax of pT538 PKCθ phosphorylation [1]: 0.78±0.08 min | pT538 PKCθ phosphorylation, maximum at about 1 min ([1]; mean±S.E.): 197±19 % of control | pT538 PKCθ phosphorylation at 30 min ([1]; mean±S.E.): 145±11 % of control | association of PKCθ with tubulin (PKCθ / tubulin): but not an association with p85 PI3K, PKD1, RafB, Bcl-10, Cbl, MALT-1, tubulin | share of Lyn activation due to high affinity CCKA receptor state (Lyn): 60% | association of PKCθ with Akt (PKCθ / Akt): increase in the association | Amylase secretion (% total), −PKCθ inhibitor ([3]; CCK 0.03 nM): 5.1±0.8 % total | Amylase secretion (% total), −PKCθ inhibitor ([3]; CCK 0.1 nM): 7.1±0.6 % total | Amylase secretion (% total), −PKCθ inhibitor ([3]; CCK 100 nM): 4.5±0.4 % total | CCKA receptor state mediating CrKII phosphorylation (CrKII): mediated only through activation of the low affinity CCKA receptor state | membrane associated PKCθ (PKCθ [2]; CCK, 1 min incubation): 216±34 % of control | association of PKCθ with MALT-1 (PKCθ / MALT-1): but not with MALT-1, Bcl-10, 14-3-3γ or Cbl

EGF: Epidermal growth factor
T538 PKCθ phosphorylation in A431 cells (PKCθ (T538)): increases T538 PKCθ phosphorylation

IGF: insulin-like growth factor 1
PKCθ catalytic activity in rhabdomyosarcoma cell line (PKCθ [5]): increases PKCθ catalytic activity

bombesin
stimulation of PKCθ phosphorylation (pT538), secretagogues [1]: stimulated a significant increase

gastrin
pT538 PKCθ phosphorylation by gastrin (CCKB receptors): did not produce any increase

insulin: known pancreatic growth factor
PKCθ activation in myocytes (PKCθ [6]): able to increase PKCθ activation

secretin: gastrointestinal hormone that causes an increase in the cAMP
stimulation of PKCθ phosphorylation (pT538), secretagogues [1]: Neither

vasoactive intestinal peptide [VIP]
PKCδ activation in cortical astrocytes (PKCδ [7]): activates PKCδ | stimulation of PKCθ phosphorylation (pT538), secretagogues [1]: Neither | Amylase secretion (% total), −PKCθ inhibitor ([3]; VIP 10 nM): 3.4±0.6 % total
